Screening results deposited in PubChem BioAssay by several laboratories.
B2AR ag = agonists of human beta-2 adrenergic receptor inducing internalization. 340,000 tested, 0.43% active. response, % (no concentration beside the values). AID 504454. Am2.2-beta2AR cells, FAP receptor internalization, flow cytometry. P07550;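 active = response above a set limit, near 3 SD of response in nonfluorescent compounds, cut at about 42% in these data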
UHRF1 binding = human UHRF1 methylated DNA binding inhibitors; inhibition, % at 4.4 µM; Q96T88; UHRF1 binding to methylated oligo, TR-FRET; 370,000 tested, 0.75% active;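 note: UHRF1 SRA domain binding a hemimethylated CpG hairpin DNA probe; 0% = median of test compound wells and 100% = reference inhibitor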
Arr AP2 block = human beta-arrestin and AP2 interaction inhibition; 340,000 tested, 0.31% active; inhibition, % at 10 µM; FITC-arrestin peptide / GST-AP2 beads, flow cytometry; AP2 beta2 appendage carries R879A mutation;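 active = inhibition above a set limit, near 3 SD of compounds lacking own fluorescence, cut at about 54% in these data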;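 note: plate controls were DMSO wells for no effect and 5 µM unlabelled arrestin peptide for full effect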
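Material – GST-tagged AP2 beta2-adaptin appendage (R879A) on 4 µm glutathione beads · Probe or stimulus – fluorescein-tagged arrestin peptide at 50 nM final · Timing – 12 min plus 1 h, RT · Detection – bead flow cytometry, FITC channel · Read-out basis – inhibition as reduced fluorescein signal on beads, percent · Medium – PBS plus Tween 20 (0.05%) and BSA (0.1%)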
ABHD5 PLIN5 PPI = ABHD5-PLIN5 protein interaction inhibition; Q00G26+Q8WTS1; Split G. princeps luciferase complementation, luminescence, 4 h; inhibition, % at 4 µM; 360,000 tested, 0.78% active; AID 602281;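 active = inhibition above the mean inhibition across every tested compound plus 3 SD, cut at about 22% in these data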;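 note: 0% = DMSO only wells and the 100% control is not disclosed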
Rin1 Abl inh = inhibitors of human Rin1-Abl protein interaction; P00519+Q13671; TR-FRET Rin1/Abl binding, biochemical; inhibition, % at 7.35 µM; 360,000 tested, 0.4% active; AID 588664; in the data active = inhibition above about 5%, passing the limit was not always enough
MBD2 DNA inh = blocks human MBD2 binding to methylated DNA; Q9UBB5; inhibition, % at 4.4 µM; AID 686964; TR-FRET, MBD2 binding to methylated oligonucleotide; 370,000 tested, 0.31% active; in the data active = inhibition above about 13%
Target sequence (Q9UBB5 whole entry, looked up): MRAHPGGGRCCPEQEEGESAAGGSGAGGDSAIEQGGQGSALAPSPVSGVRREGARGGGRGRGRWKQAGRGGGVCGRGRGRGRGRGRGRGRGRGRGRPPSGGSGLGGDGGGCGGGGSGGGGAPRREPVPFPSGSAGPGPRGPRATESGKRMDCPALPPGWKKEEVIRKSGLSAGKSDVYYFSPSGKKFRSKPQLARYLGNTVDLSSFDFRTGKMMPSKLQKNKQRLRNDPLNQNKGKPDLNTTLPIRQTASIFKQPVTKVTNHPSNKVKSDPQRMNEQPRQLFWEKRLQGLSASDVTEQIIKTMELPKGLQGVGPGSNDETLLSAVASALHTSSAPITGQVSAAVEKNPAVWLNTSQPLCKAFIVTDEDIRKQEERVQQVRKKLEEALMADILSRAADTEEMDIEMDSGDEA
UHRF1 DNA bind = counter-screen for MBD2 inhibitors: human UHRF1 methylated DNA binding inhibitors. shares compounds with MBD2 DNA inh. UHRF1 binding to methylated oligonucleotide, TR-FRET. inhibition, % at 4.4 µM. 1,000 tested, 25% active;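 note: UHRF1 SRA domain binding a labeled hemimethylated CpG hairpin DNA; 0% = vehicle only and 100% = reference inhibitor with vehicle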
MBD2 DBD conf = confirmation of human MBD2-DBD methylated oligonucleotide binding inhibitors. AID 720531. shares compounds with MBD2 DNA inh. 1,000 tested, 26% active. TR-FRET MBD2-DBD binding to methylated oligonucleotide. inhibition, % at 4.4 µM; in the data active = inhibition above about 14%
Active calls of the source: *; x = not tested or not shown. In the library only some 2.5% were active in any assay of this set; here they are far more common. Cut-off read from the data, not from the text of the source, unless noted: active = inhibition above about 21%; inactive = the rest.

SMILES	B2AR ag	UHRF1 binding	Arr AP2 block	ABHD5 PLIN5 PPI	Rin1 Abl inh	MBD2 DNA inh	UHRF1 DNA bind	MBD2 DBD conf
COc1ccc(NC(=O)CN(C)C2CCCCC2)cc1Cl	1.6	2.5	5.0	-3.0	-1.9	8.3	x	x
O=C1CC(=O)N(Cc2ccco2)C(=O)N1	9.9	93.3*	23.9	3.9	4.1	64.2*	99.7*	73.6*
Cc1cccc(NC(=O)C2CCCN2S(=O)(=O)c2cccc3cccnc23)c1C (stereo not drawn)	x	0.4	x	x	x	-0.3	x	x
C=C(C)C(=O)Nc1cccc(C2=NOC3(C2)C[C@@H](C(N)=O)N(C(=O)/C(C)=C/C)C3)c1 (stereo partly drawn)	x	88.9*	9.2	-0.4	1.8	38.0*	91.1*	68.6*
CC(C)(C)NC(=O)[C@H](c1cccnc1)N(C(=O)c1ccco1)c1ccc(C(C)(C)C)cc1	x	3.1	x	x	x	2.0	x	x
O=C(O)C1CCCCC1C(=O)Nc1cccc(Br)c1 (stereo not drawn)	1.5	67.0*	8.1	4.9	4.2	40.1*	63.0*	40.9*
CN(C)C1=NC[C@H](Cc2ccccc2)N1CCCC1CCCCC1	30.6	-0.9	12.8	9.4	1.6	6.3	x	x
COc1ccc(C)cc1S(=O)(=O)NCc1ccccn1	x	-0.1	x	2.6	1.1	-0.9	x	x
COc1ccc(C=CC(=O)c2ccc(OCc3ccccc3)c(OC)c2)cc1OC	x	5.0	x	10.9	4.4	-0.5	x	x
O=C1c2cccc(NCCCNCCO)c2C(=O)c2cccc(NCCCNCCO)c21	-4.0	92.5*	17.3	10.8	-34.0	104.7*	82.2*	101.7*
CCNC(=O)C1(C)CCN(Cc2ccc(OC(F)(F)F)cc2)C1 (stereo not drawn)	x	0.7	x	-4.0	-0.4	29.1*	11.1	6.3
Cc1ccccc1/C=C1\C(=O)Nc2ccc(F)cc21	0.7	2.2	0.0	3.8	3.8	-2.6	x	x
COc1ccc(-n2nnnc2-c2ccc(S(C)(=O)=O)cc2Cl)cc1	-1.4	24.0*	-6.5	6.7	3.7	13.3*	0.7	5.3
C/C=C/C(=O)Nc1cccc(C2=NOC3(C2)C[C@@H](C(N)=O)N(C(=O)c2cc([N+](=O)[O-])cc([N+](=O)[O-])c2)C3)c1 (stereo partly drawn)	-3.2	2.7	-9.2	2.2	-0.5	16.3*	1.9	2.8
Cc1ccc(C)c(C(=O)OCC(=O)Nc2cccc(S(=O)(=O)NC3=NCCCCC3)c2)c1	3.8	17.8	3.8	-6.0	-1.2	16.6*	6.4	3.1
O=C(O)COc1ccc2c(c1)O/C(=C\c1ccco1)C2=O	-3.8	63.0*	13.5	6.2	1.4	14.8*	42.4*	8.7
O=C(NCc1ccc(C(=O)NC2CCCC2)cc1)c1cccc(Br)c1	x	0.7	x	x	x	0.7	x	x
O=C1N[C@@H](Cc2ccccc2)COC(=O)[C@@H](Cc2ccc(F)cc2)CC/C=C/C[C@H]1CC(=O)N(CCO)Cc1ccccc1	1.2	0.0	-0.5	-4.2	2.5	15.4*	4.7	5.9
CC1(c2nnnn2Cc2ccccc2)CCC(=O)N1CCc1ccccc1F (stereo not drawn)	x	21.8*	x	10.2	x	15.1*	13.0	6.3
Cc1ccccc1-c1nnnn1C1CCS(=O)(=O)C1 (stereo not drawn)	1.6	0.5	0.4	3.0	2.7	3.1	x	x
N#Cc1cc(O)c(-n2nnc3ccccc32)cc1C#N	10.5	-1.6	-10.8	-9.1	1.0	0.2	x	x
CC(C)(Oc1ccc(F)cc1)C(=O)OCC(=O)c1ccc(S(C)(=O)=O)cc1	-1.7	-0.6	15.5	-1.1	-1.5	35.8*	5.6	2.5
O=C(OC12CCCN(C1)/C(=C/c1ccncc1)C2)c1cccc(F)c1 (stereo not drawn)	x	-2.9	x	x	x	-4.0	x	x
Cc1onc(-c2ccccc2Cl)c1C(=O)N1CCC(Cc2ccccc2)CC1	-0.8	29.4*	38.6	2.4	5.1	15.8*	7.5	1.6
CCNC(=O)C1(C)CCN(Cc2ccc(C(F)(F)F)cc2)C1 (stereo not drawn)	x	0.0	x	-0.5	-4.9	-0.2	x	x
SMILES	B2AR ag	UHRF1 binding	Arr AP2 block	ABHD5 PLIN5 PPI	Rin1 Abl inh	MBD2 DNA inh	UHRF1 DNA bind	MBD2 DBD conf
Oc1ccc(Oc2ccccc2F)c2cccnc12	x	11.1	x	x	x	-0.3	x	x
COCCCn1cc(CN2CC(N3CCN(C)CC3)CS2(=O)=O)nn1 (stereo not drawn)	x	19.6	x	3.3	x	13.5*	12.3	6.0
CCCCCNC(=O)N[C@H](C(=O)O)C(C)C	-3.3	0.6	-14.3	-5.8	2.2	16.1*	7.8	5.3
CCc1ccccc1Nc1nc(N)nc(COC(=O)c2c(C)noc2C)n1	0.7	23.3*	19.0	-1.1	0.8	13.6*	4.0	4.7
CN(C)C(=O)c1cccc(-c2cnc3c(NC=O)cc(-c4ccccc4N(C)C)cn23)c1	x	-6.0	x	-0.4	-20.8	36.1*	-9.5	29.7*
O=C(c1ccccc1F)c1cc2c(cc1[N+](=O)[O-])OCCO2	4.7	18.3	-0.7	1.4	1.0	14.6*	6.8	1.3
CCCCCn1nnnc1C1c2ccccc2OCC(=O)N1Cc1ccco1 (stereo not drawn)	x	3.1	x	x	x	2.5	x	x
CCCN(CC(=O)Nc1ccccc1C)C(=O)c1ccc(-c2ccccc2)cc1	-10.3	3.1	6.4	-4.0	0.3	1.8	x	x
COc1cccc(-c2cc(C(=O)NC3CCCC3)no2)c1	6.4	0.9	10.8	-2.8	1.7	16.3*	3.2	2.5
O=C(COC(=O)Cc1ccc(F)cc1)NCc1ccco1	4.6	4.5	3.4	0.4	-4.7	2.7	x	x
COc1ccc(CSc2nnc(SCc3ccccc3)s2)cc1	x	-0.5	x	x	x	0.8	x	x
Cc1ccc(-c2cc(C(=O)N/N=C/c3ccccc3O)n[nH]2)o1	13.7	-2.5	7.6	10.7	-0.1	0.8	x	x
C[C@H]1CCCC(=O)N[C@@H](c2ccccc2)[C@@H](C)CCCC(=O)N[C@H]1c1ccccc1	x	-0.3	x	x	x	3.0	x	x
Cc1cc(C)n2nc(-c3ccc(F)cc3)cc2n1	x	-1.0	x	-2.7	-0.2	27.9*	6.8	3.2
Cc1ccc(-c2c(NC(=O)c3cccc(C)c3)nc3ncccn23)cc1	x	-2.7	x	x	x	0.1	x	x
CN(C)CCNC(=O)c1cccc2nc3cccc(F)c3nc12	-3.1	23.1*	13.2	0.0	-14.3	35.1*	34.6*	37.4*
Cc1cc(NC(=O)C2CCN(S(=O)(=O)c3cnc[nH]3)CC2)ccc1Br	2.9	20.5	-4.1	2.9	0.7	13.8*	3.6	1.9
Cc1c(C)n(Cc2ccccc2)c2ccc(C(=O)OCCCN(C)C)cc12	15.6	1.4	0.1	11.9	3.1	-4.0	x	x
